Source: ChEMBL document CHEMBL3808372, “Identification of quinones as novel PIM1 kinase inhibitors” (Bioorg Med Chem Lett, 2016)

Columns and labels:
[1] = tested on: Tyrosine-protein kinase ABL1 (Homo sapiens), P00519 [T315I]; test: Inhibition of human ABL1 kinase T315I mutant phosphorylation (229 to 512 amino acid residues) assessed as enzyme activity at 10 uM by KINOMEScan assay; parameters: scale not given: the % may be the effect or the level left
Procedure, shortened: (§1)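 Competition binding screen on a 100-kinase KINOMEscan panel, compound tested at a single 10 μM concentration. Primary binding read-out expressed as % Ctrl = (test compound signal − positive control signal)/(negative control signal − positive control signal) × 100, with lower values meaning stronger binding.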

[2] = target: Rho-associated protein kinase 2 (Homo sapiens) (UniProt O75116); test: Inhibition of human ROCK2 (1 to 431 amino acid residues) assessed as enzyme activity at 10 uM by KINOMEScan assay; parameters: scale not given: the % may be the effect or the level left
Rho-associated protein kinase 2 (Homo sapiens), sequence (O75116 whole entry, looked up, the tested form may be a part): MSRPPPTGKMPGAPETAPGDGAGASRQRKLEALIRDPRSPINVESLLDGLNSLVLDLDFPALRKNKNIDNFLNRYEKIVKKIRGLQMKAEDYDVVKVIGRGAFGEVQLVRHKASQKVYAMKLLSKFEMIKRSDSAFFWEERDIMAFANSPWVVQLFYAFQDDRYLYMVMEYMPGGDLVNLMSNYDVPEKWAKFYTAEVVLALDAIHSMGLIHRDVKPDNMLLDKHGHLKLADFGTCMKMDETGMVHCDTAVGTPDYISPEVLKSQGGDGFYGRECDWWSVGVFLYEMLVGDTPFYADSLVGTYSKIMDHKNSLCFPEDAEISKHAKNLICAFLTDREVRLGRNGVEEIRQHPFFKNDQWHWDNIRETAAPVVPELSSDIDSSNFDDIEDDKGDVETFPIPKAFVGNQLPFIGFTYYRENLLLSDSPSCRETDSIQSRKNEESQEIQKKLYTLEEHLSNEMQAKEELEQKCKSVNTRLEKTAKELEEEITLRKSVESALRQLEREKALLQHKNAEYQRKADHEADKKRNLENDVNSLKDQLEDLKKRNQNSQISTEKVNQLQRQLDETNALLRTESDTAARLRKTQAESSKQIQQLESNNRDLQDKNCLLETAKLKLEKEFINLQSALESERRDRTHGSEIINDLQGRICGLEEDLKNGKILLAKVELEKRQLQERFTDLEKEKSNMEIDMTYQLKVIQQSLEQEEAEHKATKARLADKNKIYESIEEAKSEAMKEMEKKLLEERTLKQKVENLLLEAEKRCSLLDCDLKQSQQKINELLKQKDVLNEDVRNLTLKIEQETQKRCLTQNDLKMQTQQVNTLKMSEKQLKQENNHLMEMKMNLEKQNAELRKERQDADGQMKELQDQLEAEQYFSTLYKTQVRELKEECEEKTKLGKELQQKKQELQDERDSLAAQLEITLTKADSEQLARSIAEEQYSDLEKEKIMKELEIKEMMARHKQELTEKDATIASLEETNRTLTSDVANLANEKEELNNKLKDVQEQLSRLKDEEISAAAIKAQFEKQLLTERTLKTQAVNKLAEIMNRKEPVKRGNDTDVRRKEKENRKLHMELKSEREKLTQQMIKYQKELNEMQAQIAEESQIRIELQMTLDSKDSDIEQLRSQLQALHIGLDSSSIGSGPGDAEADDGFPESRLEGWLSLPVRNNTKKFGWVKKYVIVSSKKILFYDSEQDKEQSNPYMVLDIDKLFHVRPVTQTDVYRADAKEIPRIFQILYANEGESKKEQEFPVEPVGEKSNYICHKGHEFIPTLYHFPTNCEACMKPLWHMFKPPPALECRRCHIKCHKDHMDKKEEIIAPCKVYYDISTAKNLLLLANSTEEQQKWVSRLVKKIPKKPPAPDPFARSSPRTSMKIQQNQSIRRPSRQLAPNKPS
Procedure, shortened: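 Single-concentration competition binding screen (KINOMEscan) across a 100-kinase panel at 10 μM. Primary binding read-out is reported as % of control: (test signal − positive-control signal)/(negative-control signal − positive-control signal) × 100. Lower values indicate stronger binding.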

[3] = target: MAP kinase-interacting serine/threonine-protein kinase 1 (Homo sapiens) (UniProt Q9BUB5); test: Inhibition of full length human MKNK1 assessed as enzyme activity at 10 uM by KINOMEScan assay; parameters: scale not given: the % may be the effect or the level left; procedure, shortened: as §1
MAP kinase-interacting serine/threonine-protein kinase 1 (Homo sapiens), sequence (Q9BUB5 whole entry, looked up): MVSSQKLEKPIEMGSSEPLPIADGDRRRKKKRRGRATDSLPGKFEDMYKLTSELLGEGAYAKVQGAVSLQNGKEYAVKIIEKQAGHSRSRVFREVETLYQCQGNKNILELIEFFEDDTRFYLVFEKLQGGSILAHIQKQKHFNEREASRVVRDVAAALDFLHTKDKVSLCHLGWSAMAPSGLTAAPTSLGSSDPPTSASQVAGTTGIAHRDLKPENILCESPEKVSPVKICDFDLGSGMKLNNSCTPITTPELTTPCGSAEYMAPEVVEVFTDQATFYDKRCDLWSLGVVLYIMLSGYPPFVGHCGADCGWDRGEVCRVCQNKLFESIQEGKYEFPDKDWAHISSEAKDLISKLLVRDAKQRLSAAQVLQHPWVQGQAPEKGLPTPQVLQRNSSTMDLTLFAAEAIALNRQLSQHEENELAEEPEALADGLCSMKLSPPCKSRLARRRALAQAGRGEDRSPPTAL

[4] = target: Proto-oncogene tyrosine-protein kinase Src (Homo sapiens) (UniProt P12931); test: Inhibition of SRC (unknown origin)
Proto-oncogene tyrosine-protein kinase Src (Homo sapiens), sequence (P12931 2-536 limits assumed): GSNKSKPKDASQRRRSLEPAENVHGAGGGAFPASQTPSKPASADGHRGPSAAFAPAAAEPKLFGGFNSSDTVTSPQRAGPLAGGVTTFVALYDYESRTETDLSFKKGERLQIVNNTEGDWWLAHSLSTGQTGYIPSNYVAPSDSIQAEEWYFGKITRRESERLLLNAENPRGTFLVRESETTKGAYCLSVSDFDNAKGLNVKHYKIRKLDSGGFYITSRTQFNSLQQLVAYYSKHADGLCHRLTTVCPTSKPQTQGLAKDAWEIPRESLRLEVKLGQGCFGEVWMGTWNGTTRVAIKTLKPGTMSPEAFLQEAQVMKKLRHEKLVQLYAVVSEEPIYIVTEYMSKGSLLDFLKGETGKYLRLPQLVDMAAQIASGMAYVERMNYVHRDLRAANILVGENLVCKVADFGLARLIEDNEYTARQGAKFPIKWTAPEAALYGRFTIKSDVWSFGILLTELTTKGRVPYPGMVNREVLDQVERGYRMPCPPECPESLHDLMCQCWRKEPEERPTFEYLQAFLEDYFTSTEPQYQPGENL

`O=C1C2=C(C(=O)c3c(O)ccc(O)c31)[C@@H](O)[C@@H](O)[C@@H](O)C2` showed an Activity [1] of 95%, an Activity [2] of 77% and an Activity [3] of 45%. The % of MOE kinase hits [4] was 14%.
